Source: ChEMBL document CHEMBL1275319, “Synthesis and cytotoxicity evaluation of novel 1,4-disubstituted 1,2,3-triazoles via CuI catalysed 1,3-dipolar cycloaddition” (Eur J Med Chem, 2010)

Key:
[1] = system: A549; experiment: Antiproliferative activity against human A549 cells after 48 hrs by MTT assay; type: functional, cell-based; details: A549, 48 h
In short: (§1)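 MTT viability read-out; cells cultured in DMEM and exposed to compound for 48 h. IC50 taken as the concentration giving 50% inhibition of tumour cell proliferation.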

[2] = system: HT-29; experiment: Antiproliferative activity against human HT-29 cells after 48 hrs by MTT assay; type: functional, cell-based; details: HT-29, 48 h; in short: as §1
[3] = system: HeLa; experiment: Antiproliferative activity against human HeLa cells after 48 hrs by MTT assay; type: functional, cell-based; in short: as §1
[4] = Inhibition of tubulin polymerization at 3 uM
In short: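 Reaction started by GTP addition and run protected from light at 37 °C. Polymerization followed as fluorescence increase at 360/420 nm excitation/emission. Percent inhibition calculated relative to untreated control.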

[5] = Inhibition of tubulin polymerization at 30 uM
In short: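 GTP addition starts the reaction, run protected from light at 37 °C. Polymerization followed as fluorescence increase at 360/420 nm excitation/emission; % inhibition calculated against untreated control.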

SMILES	IC50 [1] [µM]	IC50 [2] [µM]	IC50 [3] [µM]	inhibition [4] [%]	inhibition [5] [%]
O=C(Cn1cc(-c2ccccc2)nn1)c1ccccc1	> 300	> 300	> 300	–	–
COc1cc([C@@H]2c3cc4c(cc3[C@H](O)[C@H]3COC(=O)[C@H]23)OCO4)cc(OC)c1OC	–	–	–	58.1	–
CCCCCCc1cn(CC(=O)c2ccccc2)nn1	> 300	> 300	> 300	–	–
Cc1cc(C)c(-c2cn(CC(=O)c3ccccc3)nn2)cc1C	91	190	> 300	–	6.6
Cc1ccc(-c2cn(CC(=O)c3ccccc3)nn2)cc1	292	238	> 300	–	2.8
CCC(C(=O)c1ccccc1)n1cc(-c2ccccc2)nn1 (configuration not stated)	26	116	155	–	19.3
Cc1ccc(C(=O)Cn2cc(-c3ccccc3)nn2)cc1	> 300	> 300	> 300	–	–
O=C(Cn1cc(-c2ccccc2)nn1)c1ccc(Br)cc1	> 300	> 300	> 300	–	–
CC(C(=O)c1ccccc1)n1cc(-c2ccccc2)nn1 (configuration not stated)	> 300	> 300	> 300	–	–
COc1ccc(C(=O)Cn2cc(-c3ccccc3)nn2)cc1	> 300	49	> 300	–	14.1
COc1cc2c(c(OC)c1OC)-c1ccc(OC)c(=O)cc1[C@@H](NC(C)=O)CC2 [COLCHICINE]	< 1	< 1	< 1	53.8	–
O=C(Cn1cc(-c2ccccn2)nn1)c1ccccc1	> 300	> 300	> 300	–	–
O=C(Cn1cc(CO)nn1)c1ccccc1	> 300	> 300	> 300	–	–
COc1ccc2cc(-c3cn(CC(=O)c4ccccc4)nn3)ccc2c1	> 300	> 300	> 300	–	–
COc1ccc(-c2cn(CC(=O)c3ccccc3)nn2)cc1	187	> 300	> 300	–	–
O=C(Cn1cc(-c2ccccc2)nn1)c1ccc(Cl)cc1	> 300	> 300	> 300	–	–
CCCCCc1ccc(-c2cn(CC(=O)c3ccccc3)nn2)cc1	> 300	> 300	> 300	–	–
O=C(Cn1cc(-c2ccsc2)nn1)c1ccccc1	260	> 300	> 300	–	–
